Source: PMC6863157 (Investigational new drugs, 2016)

What was measured:
[1] = Plasma pharmacokinetics; type: in vivo, human; conditions: for half-life: human, plasma; for CL/F apparent plasma clearance: steady state, geometric mean (%CV)
Outline: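 Advanced solid tumor patients took oral test compound capsules once daily on 21-day on/7-day off or 14-day on/14-day off schedules in 28-day cycles. Serial plasma was sampled after the first dose (Day 1) and last dose (Day 21 or 14) of Cycle 1, plus pre-dose on Day 1 of later cycles. Analysis was by validated LC-MS/MS with noncompartmental analysis. Racc = Day 21 AUC0–24/Day 1 AUC0–24.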

[2] = test system: RAS- or RAF-mutant FDG-PET-avid tumors; test: FDG-PET pharmacodynamic; type: in vivo, human; conditions: Cycle 1 Day 10–14 (on drug); 60-mg (21/7) MTD; 8 of 17
[3] = test system: advanced solid tumors; test: Tumor response by RECIST; type: in vivo, human; conditions: for partial responses (PRs): melanoma patients
Outline: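 Oral test compound was given once daily at 60 mg (21/7) or 100 mg (14/14) in 28-day cycles. Patients with measurable lesions had CT at screening and about every 8 weeks, assessed by RECIST. CR/PR was confirmed 4 weeks after first documentation. Archival tissue was typed for BRAF V600, NRAS Q61 and KRAS G12/13 mutations. Responses were summarized as frequency counts and percentages.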

[4] = test system: patients with advanced solid tumors; conditions: in vivo
[5] = test system: phosphorylation of ERK1/2 in cell lines harboring KRAS or BRAF mutations; conditions: cited from earlier work
[6] = test system: patients with advanced solid tumors; test: Phase Ia dose escalation/expansion: safety, DLT, MTD, adverse events; conditions: oral once daily

O=C(c1ccc(F)c(F)c1Nc1ccc(I)cc1F)N1CC(O)([C@@H]2CCCCN2)C1 [cobimetinib]
exposure vs dose ([1]; from 0.05 mg/kg (approximately 3.5 mg for a 70-kg adult) to 100 mg): dose-proportional
half-life ([1]; oral, 100 mg, t1/2 elimination half-life, 100 mg (14/14), geometric mean (range), n 13): 54 h
half-life ([1]; oral, mean terminal half-life, across all doses): 49 h
half-life ([1]; oral, terminal half-life, range, across all doses): 23 to 80 h
median tmax ([1]; oral, all cohorts): one to three
CL/F apparent plasma clearance ([1]; 60 mg (21/7), n 37): 13.8 (61) L/h
CL/F apparent plasma clearance ([1]; 100 mg (14/14), n 18): 14.8 (92) L/h
FDG-PET metabolic response rate [2]: 47%
RECIST responses ([3]; 28 patients with KRAS-mutant colorectal cancer): no responses
patients with prolonged stable disease (SD) of five months or greater ([3]; all tumor types): five
partial responses (PRs) ([3]; 60 mg on the 21/7 dosing schedule): three
partial responses (PRs) ([3]; 100 mg 14/14 dosing schedule): three
duration of stable disease ([3]; patient with adenoid cystic carcinoma): 7 months
duration of stable disease ([3]; patient with carcinoid): ≥ 47 months
duration of stable disease ([3]; patient with esophageal tumor): 6 months
duration of stable disease ([3]; patient with non-small cell lung cancer): 13 months
median time on cobimetinib of responders ([3]; seven responders, range 42–721+ days): 280 days
incidence of edema ([4]; human): 34%
incidence of treatment-related rash ([4]; human): 54%
median onset of rash ([4]; human): 12 days
median rash duration ([4]; human): 20 days
patients with Grade ≥ 2 central serous retinopathy (CSR) ([4]; human): 5%
patients with at least one SAE, regardless of causality ([4]; human): 42%
patients with at least one treatment-related AE ([4]; human): 90%
patients with dose reductions due to treatment-related rash ([4]; human): 4%
patients with gastrointestinal disorder SAEs, regardless of causality ([4]; human): 14%
patients with treatment-related AEs that led to dose reductions or interruption ([4]; human): 25%
treatment-related AEs that were Grade 1–2 ([4]; human): 72%
treatment-related rash that was Grade 1 or 2 ([4]; human): 94%
patients who experienced DLTs [4]: four
retinal vein occlusion [4]: no reports
reversibility of visual adverse events [4]: reversible and resolved within one week
symptomatic decreases in LVEF [4]: No events
effect on ERK1/2 phosphorylation [5]: inhibits the phosphorylation of ERK1/2
maximum tolerated dose (MTD) ([6]; 14/14 dosing schedule): 100 mg
maximum tolerated dose (MTD) ([6]; 21/7 dosing schedule): 60 mg
